Results taken from ChEMBL document CHEMBL3286389, “Targeting class A and C serine β-lactamases with a broad-spectrum boronic acid derivative” (J Med Chem, 2014).

Tests used:
[1] = Competitive inhibition of Escherichia coli beta-lactamase AmpC using nitrocefin as substrate by UV-Vis spectrophotometry
In short: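 Pinacol esters were tested uncleaved and hydrolysed to free acid in 50 mM phosphate pH 7.4. Ki derived from IC50 plots assuming competitive inhibition.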

[2] = Competitive inhibition of wild type beta-lactamase TEM-1 (unknown origin) expressed in Escherichia coli using 6-beta-furylacryloylamido-penicillanic acid as substrate by spectrophotometry
In short: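 TEM-1, purified. Reactions started by 0.3 nM enzyme in the AmpC assay buffer (50 mM Tris pH 7.0). FAP substrate, absorbance change at 340 nm. Inhibitor stocks were 50 mM in DMSO, diluted in phosphate pH 7. Ki from comparison of progress curves with and without inhibitor.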

[3] = Competitive inhibition of Escherichia coli beta-lactamase AmpC N289A mutant using nitrocefin as substrate by UV-Vis spectrophotometry

| SMILES | Ki [1] | Ki [2] | Ki [3] |
| --- | --- | --- | --- |
| O=C(Cc1cccs1)N[C@H](B(O)O)c1cccc(C(=O)O)c1 | 1 nM | 64 nM | – |
| CC(=O)/C=C/c1c(B(O)O)sc2ccccc12 | 240 nM | – | – |
| O=C(O)/C=C/c1c(B(O)O)sc2ccccc12 | 90 nM | – | 50 nM |
| OB(O)c1cc2ccccc2s1 | – | 50000 nM | – |
